This is a sample that favours compounds with a hit; in the whole collection about 1.9% have one here.
M4 PAM: potentiates acetylcholine response at human M4 receptor; activation, % at 3 µM; P08173; 360,000 tested, 0.4% active; AID 624126; CHO-K1 hM4/Gqi5, Fluo-8 calcium fluorescence, ACh EC20; 0% = ACh EC20, 100% = maximal ACh;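 active means activation above its plate's cutoff, the mean activation of sample wells plus 3 SD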
CHRM5 agonist: agonists of human muscarinic M5 receptor (CHRM5) | CHO-K1 hM5 cells, Fluo-8 calcium fluorescence; 0% DMSO wells, 100% maximal acetylcholine response | P08912 | 360,000 tested, 0.19% active | AID 624037 | activation, % at 3 µM;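 active means activation above the run's mean over test compounds plus 3 SD, cut at about 23% in these data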;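 further: signal is peak over basal fluorescence ratio across the kinetic read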
Target sequence (P08912 whole entry, looked up): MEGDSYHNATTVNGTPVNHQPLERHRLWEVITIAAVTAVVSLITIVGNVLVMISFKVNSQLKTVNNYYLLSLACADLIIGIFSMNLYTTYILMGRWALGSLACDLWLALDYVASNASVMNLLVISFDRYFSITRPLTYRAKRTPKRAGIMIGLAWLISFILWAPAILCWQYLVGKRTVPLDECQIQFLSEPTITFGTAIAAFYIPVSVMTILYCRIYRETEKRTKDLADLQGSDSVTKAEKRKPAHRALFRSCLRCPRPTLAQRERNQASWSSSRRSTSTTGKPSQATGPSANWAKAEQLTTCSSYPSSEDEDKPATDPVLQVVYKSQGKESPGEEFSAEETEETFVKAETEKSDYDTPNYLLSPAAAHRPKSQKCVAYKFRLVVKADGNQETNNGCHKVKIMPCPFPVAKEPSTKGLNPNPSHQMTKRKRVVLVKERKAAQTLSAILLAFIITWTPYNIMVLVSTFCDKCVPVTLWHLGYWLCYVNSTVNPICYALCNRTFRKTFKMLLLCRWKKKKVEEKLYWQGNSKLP
CHRM4 antagonist: blocks acetylcholine activation of human M4 receptor; 360,000 tested, 0.73% active; P08173; CHO-hM4 cells, ACh EC80, Fluo-8 calcium fluorescence; inhibition, % at 3 µM;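 active means inhibition above its plate's cutoff, the mean inhibition of sample wells plus 3 SD, cut at about 27% in these data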;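 further: 0% = acetylcholine EC80 with DMSO and 100% = DMSO without agonist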
M5 PAM: potentiates acetylcholine response at human M5 receptor | AID 624038 | 360,000 tested, 0.3% active | P08912 | CHO-K1 hM5, Fluo-8 calcium, ACh EC20 PAM; 0% = ACh EC20, 100% = ACh EC100 | activation, % at 3 µM;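 active means activation above the run cutoff, the mean activation of all test compounds plus 3 SD, cut at about 18% in these data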
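Replicates: One well per compound, no replicates | System: Human M5 receptor in CHO-K1 cells | Benchmarks: Low control EC20 acetylcholine (0%), high control EC100 acetylcholine (100%) | Probe or stimulus: Acetylcholine, EC20 level | Times: Fluo-8 loading 80 min at 37 °C plus 30 min room temperature | Signal: Intracellular calcium via Fluo-8 fluorescence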
M5 antag: CHRM5 antagonism in calcium assay. P08912. CHO-hM5 cells, Fluo-8 calcium fluorescence, ACh EC80. inhibition, % at 3 µM. 360,000 tested, 0.59% active. AID 624040;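 active means inhibition above a per-plate cutoff, the mean of that plate's test compounds plus 3 SD, cut at about 27% in these data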;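 further: 0% = acetylcholine EC80 with DMSO and 100% = DMSO without agonist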
CHRM4 agonist: agonists of human muscarinic M4 receptor (CHRM4) | CHO-K1 hM4/Gqi5, Fluo-8 calcium fluorescence; vehicle 0%, full acetylcholine response 100% | P08173 | AID 624127 | activation, % at 3 µM | 360,000 tested, 0.14% active;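 active means activation above the run mean over all test wells plus 3 SD, cut at about 32% in these data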;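 further: peak over basal fluorescence ratio per well then scaled between controls; 0% = DMSO wells and 100% = acetylcholine at EC100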
Starred values were filed as active, the others as inactive.

SMILES | M4 PAM | CHRM5 agonist | CHRM4 antagonist | M5 PAM | M5 antag | CHRM4 agonist
COc1ccc2c(c1)CCc1sc(NC(=O)c3ccco3)nc1-2 | 28* | 11 | -30 | 2 | -10 | 2
N=C1N(/N=C/c2ccccc2)C(=Nc2ccccc2)C(=S)N1c1ccccc1 | -26 | -2 | 55* | 0 | -4 | 1
Cc1ccc(Cl)cc1NC(=O)C1C2CCC(O2)C1C(=O)O (stereo unspecified) | -5 | 8 | 5 | 0 | -2 | 0
COc1ccc(OCC(=O)NCCNC(=O)c2cccnc2)cc1 | -2 | -1 | 5 | -8 | 48* | 0
CC(=NO)c1ccc2c(c1)Cc1cc([N+](=O)[O-])ccc1-2 | 9 | -1 | -15 | -5 | 5 | 5
S=C1SCCCN1Cc1ccc(Cl)cc1 | 1 | 3 | -5 | -2 | 1 | 5
Cc1nc([N+](=O)[O-])cn1CC(=O)c1ccc(OC(F)(F)F)cc1 | -1 | -2 | 3 | -4 | 9 | 2
C=CCNC(=S)Nc1ccccc1-c1nnc2n1CCCCC2 | -16 | -9 | 4 | -16 | 30* | 1
c1ccc(Nc2nc(-c3ccccn3)cs2)cc1 | 3 | -8 | 3 | -15 | -2 | 1
COc1cc(/C=C2\SC(=S)N(C(C(=O)O)c3ccccc3)C2=O)ccc1O (stereo unspecified) | -21 | 40* | 22 | -20 | 27* | 40*
Cc1ccc(NC(=O)N2CCC(NC(=O)C(C)(C)C)CC2)cc1 | 9 | -5 | -6 | 42* | 0 | 0
O=C1CCCN1c1ccc(S(=O)(=O)Nc2cccnc2)cc1 | 6 | -8 | 3 | 1 | -9 | 1
CC(CCc1ccc(O)cc1)NCCC(c1ccccc1)c1ccccc1 (stereo unspecified) | -17 | -21 | 32* | -34 | 16 | 33*
COc1cc(NC(=O)c2ccc(-c3cnn(C)c3)c3ccoc23)cc(OC)c1OC | 4 | 4 | -13 | -7 | 5 | 14
CC(Nc1nc(-c2cccnc2)nc2ccccc12)c1ccc(F)cc1 (stereo unspecified) | -11 | -4 | -4 | -5 | 11 | 10
CC(C)CN1Cc2ccccc2Oc2cc(Br)ccc2S1(=O)=O | 25* | 22 | -8 | 12 | 1 | 9
Cn1cc([C@]2(O)C(=O)Nc3ccccc32)c2ccccc21 | 4 | 1 | 5 | -1 | -4 | 3
COc1ccc(C(=O)OCC[N+]2(C)CCOCC2)cc1 | 10 | -9 | -16 | 6 | 8 | 1
CC(=O)Nc1cc(S(=O)(=O)C(F)(F)F)ccc1Cl | 1 | -2 | -2 | 19* | -10 | 0
CC(=O)OCCCNc1cc(Sc2ccc(Cl)cc2)c2nonc2c1[N+](=O)[O-] | 22* | 0 | 17 | 12 | 0 | 1
CCOC(=O)c1ccc(NC(=S)NN)cc1 | 20* | -5 | -12 | 11 | -14 | 1
CCN(CC)CCOC(=O)c1ccc(Cl)cc1 | 5 | -14 | -5 | 3 | -13 | 1
CCn1c(SCc2ccc(Cl)cc2)nc2nc3c(cc2c1=O)CCCC3 | 28* | -1 | -3 | -1 | 1 | -2
CCOC(=O)CSc1nnc(CNC(=O)c2ccc([N+](=O)[O-])cc2)n1C | 13 | 5 | -10 | 22* | -6 | 1
Cc1cc(-c2ccccc2)[nH]c(=O)c1S(=O)(=O)c1ccccc1 | 2 | -4 | -3 | 21* | 4 | 3
COc1ccc(NC(=O)CN(c2ccccc2F)S(=O)(=O)c2ccc(C)cc2)cc1 | -10 | -5 | 8 | -6 | 15 | 1

Compound activity (PubChem)
